In the library only some 2.7% were active in any assay of this set; here they are far more common.
MC4R antagonist: antagonists of human melanocortin 4 receptor (MC4R) | P32245 | MC4R-expressing cells, MTII-stimulated cAMP, LANCE TR-FRET | inhibition, % at 6.5 µM | actives 0.48% (n = 360,000) | AID 540295;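 active = inhibition above its plate's cutoff, the mean of tested wells on that plate plus 3 SD, cut at about 29% in these data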
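Test system: U2OS cells stably expressing human melanocortin 4 receptor (MC4R); also added: Melanotan II challenge; compound: 6.5 µM single dose; timing: 30-min compound preincubation, 1-h Melanotan II challenge, 1-h detection, room temperature; signal: Eu-cAMP/anti-cAMP TR-FRET, emission 671 nm; repeats: one well per compound, no replicates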
Rev-erbA mod: modulates human Rev-erb alpha binding to DNA; actives 0.79% (n = 370,000); AID 1259318; activity, % at 10 µM; Rev-erbα–FITC-DNA binding, fluorescence polarization, 90 min;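 active = activity above about 14%, limit read from the data; passing the limit was not always enough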
NR2E3 ag-1: activates human photoreceptor nuclear receptor NR2E3; GST-NR2E3/biotin-RetCOR TR-FRET, 1536-well; inhibition of corepressor binding, % at 4.78 µM; actives 0.12% (n = 320,000);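 active = percent inhibition above the cutoff of mean plus 3 SD of all tested compounds, set per screening campaign, cut at about 20% in these data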
Target sequence (Q9Y5X4 whole entry, looked up): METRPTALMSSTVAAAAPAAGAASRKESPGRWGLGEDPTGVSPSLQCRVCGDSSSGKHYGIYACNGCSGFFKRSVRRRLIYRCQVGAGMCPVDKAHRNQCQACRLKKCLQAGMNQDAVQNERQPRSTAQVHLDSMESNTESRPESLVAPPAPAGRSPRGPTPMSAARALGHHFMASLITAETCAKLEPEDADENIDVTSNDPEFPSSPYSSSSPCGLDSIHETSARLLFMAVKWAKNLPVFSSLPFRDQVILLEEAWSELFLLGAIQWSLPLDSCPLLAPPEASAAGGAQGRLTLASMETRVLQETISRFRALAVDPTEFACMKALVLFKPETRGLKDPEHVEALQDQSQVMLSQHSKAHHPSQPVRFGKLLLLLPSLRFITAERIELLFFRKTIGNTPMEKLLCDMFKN
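Format: 1536-well format; test system: GST-NR2E3 and biotin-RetCOR proteins; read-out basis: percent inhibition of TR-FRET ratio; timing: 5 h incubation at 4 °C; detection: time-resolved FRET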
PG9 Ab binder: small molecules binding HIV-1 gp120 antibody PG9 | inhibition, % at 6.7 µM | TR-FRET gp120-PG9 antibody binding | actives 0.43% (n = 360,000) | AID 624416; in the data active = inhibition above about 8.5%
NR2E3 ag-2: human photoreceptor-specific nuclear receptor agonism. Q9Y5X4. CHO-S Gal4-NCOR/VP16-NR2E3 two-hybrid, luciferase. inhibition of corepressor binding, % at 3.98 µM. actives 0.35% (n = 360,000);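 active = inhibition above the mean of all tested compounds plus 3 SD, cut at about 70% in these data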;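 note: higher means lower luciferase signal from less NR2E3 corepressor binding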
MC4R barr agon: agonists of human melanocortin 4 receptor (MC4R) beta-arrestin; P32245; U2OS MC4R beta-arrestin complementation, luminescence; percent of melanotan II response, DMSO zero; activation, % at 8.9 µM; actives 0.98% (n = 360,000);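 active = activation above a per-plate cutoff, the mean activation of sample wells on that plate plus 3 SD, cut at about 8% in these data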
MC4R barr ag: human MC4R beta-arrestin agonism confirmation. shares compounds with MC4R barr agon. U2OS MC4R beta-arrestin recruitment, luminescence; scaled DMSO 0%, Melanotan II 100%. activation, % at 8.9 µM. actives 31% (n = 2,400);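 active = mean activation across replicates above the hit cutoff set in the earlier primary screen, cut at about 8% in these data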
MOR DOR agonist: activates mu-delta opioid heterodimer, MC4R agonist counter-screen; shares compounds with MC4R barr agon; U2OS PathHunter beta-arrestin, beta-gal luminescence; percent of deltorphin B response, DMSO zero; activation, % at 9.2 µM; actives 5.8% (n = 2,400); AID 602194;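 active = mean activation across replicates exceeds the hit threshold derived in the earlier primary screen, cut at about 18% in these data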
Numbers stand for hits; – = inactive; · = no result given.

SMILES | MC4R antagonist | Rev-erbA mod | NR2E3 ag-1 | PG9 Ab binder | NR2E3 ag-2 | MC4R barr agon | MC4R barr ag | MOR DOR agonist
Cc1ccc(S(=O)(=O)NNC(=O)c2sc(NS(=O)(=O)c3ccccc3)nc2C)cc1 | – | – | – | – | – | – | · | ·
CCC(=O)N1CCN(c2ccc(NC(=O)c3ccccc3)cc2)CC1 | – | – | – | – | – | – | · | ·
COc1cccc(/C=C/C(=O)OCC(=O)Nc2ccc3c(c2)OCO3)c1 | – | – | · | – | – | – | · | ·
Cc1cc(CNC(=O)Cc2ccccc2)c2ccccc2n1 | – | – | – | – | – | – | · | ·
Cc1csc(NC(=O)c2c(O)c3c(n(CC(C)C)c2=O)CCCC3)n1 | – | · | – | · | – | – | · | ·
CCOC(=O)c1c(C)[nH]c(C(=O)COC(=O)c2cc(C)oc2C)c1C | – | – | – | – | – | 19 | 9.9 | –
CCCCC(=O)Nc1ncc2c(n1)CC(C)(C)CC2=O | – | – | – | – | – | – | · | ·
Cn1nc(-c2ccccc2)cc1NC(=O)Nc1ccc(C(C)(C)C)cc1 | – | – | – | – | – | 11.5 | – | –
CC(C)CC(N)c1csc(Nc2ccc(C(F)(F)F)cn2)n1 (centres undefined) | – | – | · | – | – | 10.0 | 25.8 | –
Nc1nonc1-n1nnc(C(=O)N/N=C/c2ccc(OCc3ccccc3)cc2)c1CNc1ccccc1 | – | – | – | – | – | 25 | – | –
Cc1ccc(C(=O)Nc2ccc(N3CCOCC3)c3nonc23)cc1[N+](=O)[O-] | – | – | – | – | – | 11.1 | – | –
Cc1c(C(C)(C)C)s/c(=N/S(=O)(=O)c2ccccc2)n1C | – | – | – | – | – | – | · | ·
Cc1cc(C)nc(SCC(=O)Nc2ncc(Cc3cccc(Cl)c3)s2)n1 | – | – | – | – | – | 16.4 | – | –
O=C(COc1ccc2ccccc2c1)Nc1ccc2c3c(cccc13)CC2 | – | – | – | – | – | 34.4 | – | –
CCCCCCCC/C=C\CCCCCCCC(=O)NCCc1ccc(O)c(O)c1 | – | – | – | – | – | 9.8 | – | –
CCOC(=O)c1oc2ccccc2c1NC(=O)c1ccccc1OC | – | – | – | – | – | – | · | ·
COc1cc2nc(SCC(=O)NCc3ccco3)n(Cc3ccc(Cl)cc3)c(=O)c2cc1OC | – | – | – | – | – | 13 | – | –
CN(NC(=O)COc1ccccc1)c1ccccc1 | – | – | – | – | – | – | · | ·
CCCC[C@@H]1C=C(C(=O)O)[C@H](c2ccc(CC)cc2)N1S(=O)(=O)c1ccc(C)cc1 | – | – | · | – | – | – | · | ·
COc1ccc(/C=N/NC(=O)c2nc(-c3ccccc3)cc(-c3ccccc3)n2)cc1OC | – | – | – | – | – | 19.1 | – | –
O=C(Nc1ccc(F)cc1)C1C(c2ccccc2)C1(Cl)Cl (centres undefined) | – | – | – | – | – | 14.7 | – | –
O=S(=O)(c1ccccc1)N1CCN(Cc2ccc(Cl)cc2)CC1 | – | – | – | – | – | – | · | ·
Cc1cc2cc3c(cc2nc1SCC(=O)N1CCOCC1)OCO3 | – | – | – | – | – | – | · | ·
CC(C)(C)c1ccc2c(c1)OC(C(=O)N/N=C\c1ccc[nH]1)CO2 (centres undefined) | – | – | – | – | – | 11 | – | –
O=C(CN1C(=O)NC2(CCCC2)C1=O)N1CCN(c2cccc(C(F)(F)F)c2)CC1 | – | – | – | – | – | – | · | ·
SMILES | MC4R antagonist | Rev-erbA mod | NR2E3 ag-1 | PG9 Ab binder | NR2E3 ag-2 | MC4R barr agon | MC4R barr ag | MOR DOR agonist
COc1ccc(-c2cnnc(N/N=C/c3ccc(OC)c(OC)c3)n2)cc1 | – | – | – | – | – | 12.7 | – | –
Cc1ccc(/C=C/C(=O)Nc2sc3c(c2C#N)CCCC3)o1 | – | – | – | – | – | 28 | – | –
O=C(c1ccccc1)c1cccc(NC(=O)c2ccc(Br)o2)c1 | – | – | – | – | – | – | · | ·
O=C(N/C=N/OCc1ccc(Cl)cc1Cl)NOCc1c(Cl)cccc1Cl | – | – | – | – | – | 12 | – | –
COc1cc(-c2nnc3sc(-c4cccs4)nn23)cc(OC)c1OC | – | – | – | – | – | 15.3 | – | –
CCC(=O)N1CCN(c2ccc(NC(=O)c3ccc4ccccc4c3)cc2)CC1 | – | – | – | – | – | 16.7 | – | –
CCC(O)(CCN1CCCCC1)c1ccccc1 (centres undefined) | – | – | – | – | – | – | · | ·
CCCN(CCC)S(=O)(=O)c1ccc(C(=O)Nc2ccc(S(=O)(=O)Nc3nnc(CC)s3)cc2)cc1 | – | – | · | – | – | – | · | ·
Cc1nc(OCc2ccccc2)c2ccccc2n1 | – | – | – | – | – | – | · | ·
Nc1nc(SCC(=O)NCC2CCCO2)[nH]c(=O)c1NC(=O)c1ccco1 (centres undefined) | – | – | – | – | – | – | · | ·
Cc1nc(C)c(NC(=O)N2CCc3ccccc32)cc1NC(=O)N1CCc2ccccc21 | – | – | – | – | – | 25 | – | –
COc1ccc(-c2cnc3c(NC=O)cc(-c4cc(OC)c(OC)c(OC)c4)cn23)cc1OC | – | – | · | – | – | 30 | 13 | –
CCCCCCCCNC(=O)c1cccnc1SCC(=O)Nc1ccc(OC)cc1OC | – | – | – | – | – | 11.1 | 17.7 | 29.2
CC(C)c1cccc(C(C)C)c1OCCCCCN1CCOCC1 | – | – | – | – | – | – | · | ·
Clc1cccc(-c2cc3nc(NCCOc4ccccc4)ccn3n2)c1 | – | – | · | – | – | 11 | – | –
O=C(CSc1nc2ccc(NC(=O)CSc3nnnn3-c3ccccc3)cc2s1)Nc1ccccc1 | – | – | – | – | – | 14 | – | –
Cc1cccc(NC(=O)COC(=O)c2ccc(S(=O)(=O)N3CCCCCC3)cc2)c1 | – | – | · | – | – | 12.0 | – | –
O=C(CSc1nnc(-c2cccs2)o1)N1CCOCC1 | – | – | · | – | – | 17.9 | – | –
O=C(COC(=O)/C=C/c1ccccc1Cl)NCCNC(=O)COC(=O)/C=C/c1ccccc1Cl | – | – | – | – | – | 12 | – | –
Cc1ccccc1-c1nc(-c2ccc(NC(=O)c3ccc4c(c3)OCO4)cc2)no1 | – | – | – | – | – | 23 | 17 | –
Cc1ccc(OC(=O)c2cccc([N+](=O)[O-])c2)c(-n2nc3ccccc3n2)c1 | – | – | – | – | – | 14.3 | – | –

Screening results as filed in PubChem.
